# Laboratory results from ChEMBL document CHEMBL4000205, “Synthesis and molecular modelling studies of phenyl linked oxadiazole-phenylhydrazone hybrids as potent antileishmanial agents” (Eur J Med Chem, 2017).
# pIC50: −log10 of the molar value.
# Experiments:
# THP-1 = test: Cytotoxicity against human THP1 cells; type: cell-based
# Leishmania major [1] = test: Antileishmanial activity against promastigote form of Leishmania major JISH118 infected in human THP1 cells by Giemsa staining; type: functional, cell-based; settings: JISH118, THP-1
# In short: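 THP-1 cells grown in RPMI-1640 with 1% L-glutamine and 10% HIFBS, seeded at 5.0 x 10^4 macrophages/well and made adherent with PMA for 3 days at 37 °C, 5% CO2. Infected with stationary-stage L. major promastigotes (cultured at 26°C in Schneider's medium) at macrophage:parasite 1:5, held at 34 °C for 48 h. Extracellular parasites washed out, compounds added at various concentrations. Activity from % infected cells versus untreated after methanol fixation and Giemsa staining; triplicate.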
# U-937 [2] = test: Cytotoxicity against human U937 cells up to 50 uM; type: cell-based
# [3] = Selectivity index, ratio of IC50 for human THP1 cells to IC50 for promastigote form of Leishmania major JISH118 infected in human THP1 cells; type: toxicity, cell-based; settings: read-out: Ratio IC50
# In short: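 Selectivity index taken as the IC50 in THP-1 cells divided by the antileishmanial IC50 from infected THP-1 macrophages.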
# U-937 [4] = test: Cytotoxicity against human U937 cells; type: cell-based
# Leishmania major [5] = test: Potency index, ratio of pentamidine IC50 to test compound IC50 for promastigote form of Leishmania major JISH118 infected in human THP1 cells; type: functional
pIC50 (Leishmania major [1]),Compound,pIC50 (THP-1),Activity (U-937 [2]),selectivity ratio [3],pIC50 (U-937 [4]),Ratio IC50 (Leishmania major [5])
5.42,COc1ccccc1-c1nnc(-c2ccc(C(=O)N/N=C/c3ccc(O)cc3O)cc2)o1,3.98,Non-Toxic,27.5,–,–
4.41,COc1ccccc1-c1nnc(-c2ccc(C(=O)N/N=C/c3ccncc3)cc2)o1,3.76,Non-Toxic,4.5,–,–
4.74,COc1ccccc1-c1nnc(-c2ccc(C(=O)N/N=C/c3cccc(O)c3)cc2)o1,3.40,Non-Toxic,22,–,–
5.18,COc1ccc(/C=N/NC(=O)c2ccc(-c3nnc(-c4ccccc4OC)o3)cc2)c(O)c1,3.51,Non-Toxic,46.6,–,–
5.04,COc1ccccc1-c1nnc(-c2ccc(C(=O)N/N=C/c3ccccn3)cc2)o1,4.17,–,7.4,4.16,–
5.38,COc1ccccc1-c1nnc(-c2ccc(C(=O)N/N=C/c3ccccc3O)cc2)o1,3.68,Non-Toxic,50,–,–
4.19,COc1ccccc1-c1nnc(-c2ccc(C(=O)N/N=C/c3ccccc3[N+](=O)[O-])cc2)o1,3.79,Non-Toxic,2.5,–,–
4.47,COc1ccccc1-c1nnc(-c2ccc(C(=O)N/N=C/c3ccccc3C)cc2)o1,–,Non-Toxic,–,–,–
5.85,COc1ccccc1-c1nnc(-c2ccc(C(=O)N/N=C/c3cccc(O)c3O)cc2)o1,3.99,Non-Toxic,72.6,–,–
4.25,COc1ccccc1-c1nnc(-c2ccc(C(=O)N/N=C/c3ccc([N+](=O)[O-])cc3)cc2)o1,3.69,Non-Toxic,3.6,–,–
5.13,COc1ccccc1-c1nnc(-c2ccc(C(=O)N/N=C/c3ccc(O)cc3)cc2)o1,3.58,Non-Toxic,35,–,–
4.40,COc1ccccc1-c1nnc(-c2ccc(C(=O)N/N=C/c3cccc(C)c3)cc2)o1,–,Non-Toxic,–,–,–
4.13,COc1ccccc1-c1nnc(-c2ccc(C(=O)N/N=C/c3cccc([N+](=O)[O-])c3)cc2)o1,3.93,Non-Toxic,1.6,–,–
4.79,COc1ccc(O)c(/C=N/NC(=O)c2ccc(-c3nnc(-c4ccccc4OC)o3)cc2)c1,3.52,Non-Toxic,18.6,–,–
4.10,COc1cccc(/C=N/NC(=O)c2ccc(-c3nnc(-c4ccccc4OC)o3)cc2)c1,–,Non-Toxic,–,–,–
6.01,COc1ccccc1-c1nnc(-c2ccc(C(=O)N/N=C/c3cc(O)c(O)cc3O)cc2)o1,5.27,–,5.5,5.13,–

pIC50 (Leishmania major [1]),Compound,pIC50 (THP-1),Activity (U-937 [2]),selectivity ratio [3],pIC50 (U-937 [4]),Ratio IC50 (Leishmania major [5])
5.19,COc1ccc(/C=N/NC(=O)c2ccc(-c3nnc(-c4ccccc4OC)o3)cc2)cc1O,3.58,Non-Toxic,40.6,–,–
4.53,COc1ccccc1-c1nnc(-c2ccc(C(=O)N/N=C/c3ccc(C)cc3)cc2)o1,–,Non-Toxic,–,–,–
5.32,COc1ccccc1-c1nnc(-c2ccc(C(=O)N/N=C/c3c(O)cc(O)cc3O)cc2)o1,4.91,–,2.6,4.82,–
5.29,COc1ccccc1-c1nnc(-c2ccc(C(=O)N/N=C/c3ccccc3F)cc2)o1,3.50,Non-Toxic,60.4,–,–
4.13,COc1ccc(/C=N/NC(=O)c2ccc(-c3nnc(-c4ccccc4OC)o3)cc2)cc1,–,Non-Toxic,–,–,–
5.20,COc1ccccc1-c1nnc(-c2ccc(C(=O)N/N=C/c3cccc(F)c3)cc2)o1,3.45,Non-Toxic,55.6,–,–
5.35,COc1ccccc1-c1nnc(-c2ccc(C(=O)N/N=C/c3cc(O)ccc3O)cc2)o1,4.00,Non-Toxic,22.4,–,–
6.02,COc1ccccc1-c1nnc(-c2ccc(C(=O)N/N=C/c3ccc(O)c(O)c3)cc2)o1,4.00,Non-Toxic,105,–,7
5.29,COc1ccccc1-c1nnc(-c2ccc(C(=O)N/N=C/c3ccc(Cl)cc3Cl)cc2)o1,4.10,–,15.4,4.12,–
4.54,COc1ccccc1-c1nnc(-c2ccc(C(=O)N/N=C/c3ccccc3Cl)cc2)o1,–,Non-Toxic,–,–,–
4.68,COc1ccccc1-c1nnc(-c2ccc(C(=O)N/N=C/c3cccc(Cl)c3)cc2)o1,–,Non-Toxic,–,–,–
4.33,COc1ccccc1-c1nnc(-c2ccc(C(=O)N/N=C/c3cccnc3)cc2)o1,3.78,Non-Toxic,3.6,–,–
4.47,COc1ccccc1-c1nnc(-c2ccc(C(=O)N/N=C/c3ccc(Cl)cc3)cc2)o1,–,Non-Toxic,–,–,–
–,N=C(N)c1ccc(OCCCCCOc2ccc(C(=N)N)cc2)cc1 [PENTAMIDINE],5.11,–,1.1,5.22,–
4.85,COc1ccccc1-c1nnc(-c2ccc(C(=O)N/N=C/c3ccc(F)cc3)cc2)o1,3.37,Non-Toxic,30.1,–,–
